Most compounds without a hit are left out; they make up all but 3% or so of the library.
SR-BI HDL uptake: mouse SR-BI HDL lipid transfer inhibition; Q61009; ldlA[mSR-BI] CHO cells, DiI-HDL uptake fluorescence, 3 h; inhibition, % at 12.5 µM; 320,000 tested, 0.96% active; AID 488896;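 active = mean replicate inhibition of at least 70% and a set share of replicates each scoring 70 or more; inconclusive = meets just one of the two criteria; inactive = fails both criteria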;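 note: 0% = median of neutral control wells and 100% = median of positive control wells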
SR-BI uptake up: enhances SR-BI lipid uptake from DiI-HDL; CHO ldlA[mSR-BI] cells, DiI-HDL uptake fluorescence, 3 h; 100 = double the neutral-control signal; activation, % at 12.5 µM; 320,000 tested, 0.096% active; AID 504775;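 active = mean replicate activation of at least 60% and every replicate at or above 60%; inconclusive = mean or all-replicate condition met, but not both; inactive = mean below 60% and not all replicates reaching 60%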;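 note: 0% = median plate neutral-control signal and 100% = twice that signal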
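system = CHO ldlA[mSR-BI] cells, LDL receptor-null, SR-BI overexpressing | medium = Ham's F12 with 0.5% BSA, HEPES 25 mM, pH 7.4 | probe or stimulus = DiI-HDL 10 µg/mL | compound dosing = single-point compound dose | incubation = compound exposure 3 h, 37 °C | technique = DiI fluorescence, bottom read | read-out = cell-associated DiI fluorescence as measure of HDL uptake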
FID counter: fluorescent intercalator displacement, NS3 helicase counter-screen. 290,000 tested, 0.17% active. DNA fluorescent intercalator displacement, fluorescence. inhibition, % at 7.9 µM. AID 1845; in the data active = inhibition above about 37%;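 note: 0% = vehicle and 100% = reference compound; higher means more ethidium bromide displaced from hairpin DNA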
TMEM16A inh: blocks the mouse calcium-activated chloride channel TMEM16A; HEK293 TMEM16A/YFP iodide influx fluorescence, ionomycin; normalized B-score (activity score, 25-100; higher = stronger inhibition) at 10 µM; 310,000 tested, 1.2% active; AID 588511;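 active = ratio plate-corrected score three or more library SD toward inhibition, starting fluorescence score within five deviations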;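 note: score derived from kinetic fluorescence span divided by baseline fluorescence per well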
TMEM16A act: activators or potentiators of mouse TMEM16A chloride channel; Q8BHY3; B-score at 10 µM; HEK293 TMEM16A/YFP-H148Q/I152L, iodide quench fluorescence; hits give low values; 340,000 tested, 0.3% active;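 active = fluorescence-ratio B-score plate-corrected deviation score at least 3 library SD below zero, with starting fluorescence score within 5 deviations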;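 note: channel opened by trigger with iodide after compound preincubation; score built on the fluorescence ratio of max minus min over baseline; more negative score means more quench and so TMEM16A activation or potentiation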
Kir21 inh: inhibitors of mouse Kir2.1 inward-rectifier potassium channel; HEK293-Kir2.1, FluxOR thallium flux fluorescence; hits give low values; B-score at 10 µM; 310,000 tested, 0.85% active;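 active = fluorescence ratio B-score at or below minus 3 SD of library scores, with starting-brightness B-score within 2 SD, cut at about -4.2 in these data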;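 note: channel flux triggered by added potassium and thallium sulfate stimulus; B-score of peak minus minimum fluorescence over baseline after thallium stimulus; more negative B-score means stronger Kir2.1 block with less thallium influx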
Target sequence (P35561 whole entry, looked up): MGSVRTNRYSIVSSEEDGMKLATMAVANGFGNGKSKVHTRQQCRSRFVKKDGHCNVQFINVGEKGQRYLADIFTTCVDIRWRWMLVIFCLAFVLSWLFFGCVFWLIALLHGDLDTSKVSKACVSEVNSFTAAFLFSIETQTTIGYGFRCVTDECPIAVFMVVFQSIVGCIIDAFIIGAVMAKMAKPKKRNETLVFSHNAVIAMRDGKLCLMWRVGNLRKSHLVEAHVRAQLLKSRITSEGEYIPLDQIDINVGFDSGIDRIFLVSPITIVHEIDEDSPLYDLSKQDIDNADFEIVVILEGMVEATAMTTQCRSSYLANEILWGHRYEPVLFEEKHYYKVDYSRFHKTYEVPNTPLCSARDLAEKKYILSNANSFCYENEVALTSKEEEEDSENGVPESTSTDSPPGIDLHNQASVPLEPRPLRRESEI
Numbers without * were called inactive; i = inactive; u = inconclusive; x = no result given.

SMILES | SR-BI HDL uptake | SR-BI uptake up | FID counter | TMEM16A inh | TMEM16A act | Kir21 inh
Brc1ccccc1OCCCCn1cnc2ccccc21 | -6 | 6 | -11 | 100* | i | -0.21
CC(C)c1ccc2c(c1)CC[C@H]1[C@](C)(CN)CCC[C@]21C | -1 | 1 | x | x | i | x
COc1ccc(CNC(C)C23CC4CC(CC(C4)C2)C3)c(OC)c1OC (configuration not stated) | -24 | 24 | 15 | i | i | -2
Cc1noc(C)c1S(=O)(=O)N(CC(=O)NCCc1ccccc1)c1ccc(C(C)C)cc1 | -33 | 33 | -30 | i | i | 0.47
Cc1ccc(NC(=O)c2ccc3nccnc3c2)c(C)c1 | -8 | 8 | -6 | i | i | -0.31
OCCN1CCN(C(c2cccs2)c2ccc3cccnc3c2O)CC1 (configuration not stated) | x | x | 0 | x | x | x
CCOc1ccc(C(=O)NCC(=O)NCCCSc2ccccc2)cc1OCC | 45 | x | -37 | i | i | 1.9
CSc1ccccc1NC(=O)CSCc1ccccc1Br | 5 | -5 | -18 | i | i | -5.3*
CC(C)N(C(=S)Nc1cccc(C(F)(F)F)c1)C(C)c1ccccn1 (configuration not stated) | -11 | 11 | 0 | 100* | i | 1.4
COc1ccc(-c2csc(Nc3ccccn3)n2)cc1OC | 59 | -59 | -22 | 25* | i | -1.4
Cn1nc(-c2ccccc2F)c2cc(C(=O)Nc3ccc4c(c3)OCCO4)sc21 | 60 | -60 | -16 | i | i | -0.55
CN(CC(=O)NCCCN1CCOCC1)S(=O)(=O)c1ccc(Br)cc1 | 78* | -78 | 6 | i | i | 0.05
CN(C)CCn1c(=N)n(CC(O)c2ccc(Cl)c(Cl)c2)c2ccccc21 (configuration not stated) | 6 | -6 | 31 | i | i | -6.9*
CCn1c(=N)n(CC(O)c2ccccc2)c2ccccc21 (configuration not stated) | -19 | 19 | 6 | i | i | 0.45
CC1Sc2ccc(S(=O)(=O)N3CCC(C(=O)Nc4cccc(Cl)c4)CC3)cc2NC1=O (configuration not stated) | 6 | -6 | -24 | 25* | i | 0.75
O=c1[nH]c(=S)[nH]cc1Oc1ccccc1 | -21 | 21 | x | x | i | x
O=C1CCc2cc(S(=O)(=O)Nc3ccccc3)cc3c2N1CC3 | 19 | -19 | x | i | i | 0.19
Cc1[nH]c2ccccc2c1/C=N/Nc1ccc([N+](=O)[O-])cc1 | 128* | -128 | 20 | i | i | -4.4
Cc1ccc(S(=O)(=O)c2c(N)n(CCN3CCOCC3)c3nc4ccccc4nc23)cc1C | -14 | 14 | -2 | i | -20* | -0.12
O=C(Nc1ccc(Br)cc1)C1CC(c2c(F)cccc2Cl)=NO1 (configuration not stated) | -22 | 22 | -11 | 25* | i | -0.14
O=S(=O)(c1ccc(Br)cc1)N1CCCc2ccccc21 | 7 | -7 | -11 | i | i | -4.9*
COc1ccc(OC)c2sc(N(CCN(C)C)C(=O)/C=C/c3cccs3)nc12 | 6 | -6 | 44* | i | -32* | 0.07
COCCNC(=O)CN1N=C(c2ccc(C)cc2)CCC1=O | -16 | 16 | -5 | i | i | -0.76
CCOc1cc(C(=O)Nc2cc(C(=O)OC)ccc2C)ccc1OCC(=O)N1CCOCC1 | 73* | -73 | x | x | i | x
Nc1nonc1-n1nnc(C(=O)N/N=C/c2ccccc2F)c1CN1CCc2ccccc21 | -4 | 4 | -14 | i | i | -1.1
SMILES | SR-BI HDL uptake | SR-BI uptake up | FID counter | TMEM16A inh | TMEM16A act | Kir21 inh
Nc1nnc(SCc2nnc(-c3ccccc3)o2)s1 | -25 | 25 | -2 | i | i | -0.05
CCOc1ccc(N2CC(C(=O)Nc3cc(S(=O)(=O)N4CCCCC4)ccc3C)CC2=O)cc1 (configuration not stated) | 15 | -15 | x | x | i | x
COc1ccccc1-n1cnc2c(c1=O)c1nc3ccccc3nc1n2-c1ccc(C)cc1 | -1 | 1 | 1 | i | i | -0.36
COCCCNCCCOc1ccc(Cl)cc1C(C)(C)C | -4 | 4 | 20 | i | i | -5.1*
CCCNC(=S)N1CCN(c2nc(C)nc3sc4c(c23)CCCC4)CC1 | 73* | -73 | -34 | i | i | 0.47
CN1CCCC1CCNC1C2CC3CC(C2)CC1C3 (configuration not stated) | -25 | 25 | 14 | i | i | -4.7*
CN(C(=O)c1cccc(NC(=O)Cc2ccc(NC(=O)C3CCCN(C(=O)C4CCCC4)C3)cc2)c1)C1CC1 (configuration not stated) | 76* | -76 | x | x | x | x
Cc1c(C)n(Cc2ccccc2)c2ccc(C(=O)OCCN(C)C)cc12 | 17 | -17 | 29 | i | i | -9.5*
COc1ccc(C)cc1NC(=O)CN1C(=O)C(=O)N(C2CCCC2)C1=O | -17 | 17 | x | x | i | x
COc1ccc(CCNC(=O)COc2ccc(S(=O)(=O)NC3CCCCC3)cc2Cl)cc1 | 51 | -51 | -32 | 100* | i | 0
Cc1sc2ncnc(NCC(O)c3ccccc3)c2c1C (configuration not stated) | 11 | -11 | -26 | i | i | 0.22
COc1ccc(CCNCC(O)COc2ccc(Cl)cc2)cc1OC (configuration not stated) | -16 | 16 | 17 | i | i | 0.51
CCOC(=O)N1CCN(S(=O)(=O)c2ccc(C(=O)Nc3sc4c(c3C(N)=O)CC(C)(C)NC4(C)C)cc2)CC1 | -12 | 12 | 41* | i | i | -1.9
CCOC(=O)C1CCN(Cc2cccc(OCc3ccccc3)c2)CC1 | 12 | -12 | 9 | i | i | -7.9*
Cc1ccc(S(=O)(=O)NCc2ccc(C(=O)NCCN(Cc3ccccc3)C(C)C)cc2)cc1 | 1 | -1 | 39* | i | i | -0.85
O=C(Nc1cccc2cccnc12)c1ccc(Cl)cc1 | -14 | 14 | -11 | i | i | -0.22
Cc1ccc(C(=O)c2no[n+]([O-])c2C(=O)c2ccc(C)cc2)cc1 | -5 | 5 | 3 | i | i | -7.9*
CCCOc1ccc(C2C(C(=O)c3ccc(C)o3)=C(O)C(=O)N2CCN2CCOCC2)cc1OC (configuration not stated) | -5 | 5 | -13 | 100* | i | 0.33
Cc1cc(C)nc(N/N=C/c2ccccc2Cl)n1 | x | x | -9 | i | i | 0.82
O=C(NC1CCN(Cc2ccccc2)CC1)c1c(Cl)cccc1Cl | -3 | 3 | -5 | i | i | -1.4
